Test results taken from ChEMBL document CHEMBL4229550, “An antimycobacterial pleuromutilin analogue effective against dormant bacilli” (Bioorg Med Chem, 2018).
Converted amounts (≈) assume the structure as drawn. The source made the active and inactive calls. No cut-off for these calls is given here.

How the values were obtained:
[1] = system: Mycobacterium tuberculosis; assay: Antibacterial activity against Mycobacterium tuberculosis Erdman infected in Balb/c mouse assessed as reduction in bacterial load in lungs at 2.5 mg/kg, po for 3 weeks starting from 10 days post infection measured on day 21 post infection; assay type: functional, Erdman = ATCC 35801
How it was run: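 Female BALB/c mice, 7–8 weeks old, are aerosol-infected with Mtb Erdman. From day 10 they receive oral gavage in water for three weeks, in groups of 5. Lungs and spleens are harvested at day 21 post-infection and plated for CFU. Efficacy is the log10 reduction in lung burden versus untreated (vehicle) controls.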

[2] = system: Mycobacterium tuberculosis; assay: Antibacterial activity against replicating Mycobacterium tuberculosis H37Rv incubated for 15 days under aerobic condition by MABA; assay type: functional; settings: 360 h, read-out: MIC100
How it was run: (§1)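 Mtb H37Rv grown in 7H9/OADC at 37 °C with shaking to OD600 0.5. The 0.5-OD culture is exposed aerobically to serial dilutions for 15 days at 37 °C. Resazurin (0.02% stock) is then added for 4 h at 37 °C with shaking.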

Vero = assay: Cytotoxicity against African green monkey Vero cells assessed as reduction in cell viability after 72 hrs by MTT assay; assay type: cell-based; settings: Chlorocebus sabaeus
How it was run: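 Vero cells were grown in complete EMEM with 10% FBS and exposed for 72 h to 0.78–200 µg/mL. The medium was then swapped for phenol-red-free EMEM and MTT was added. Formazan absorbance was read at 570 nm to give IC50.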

[3] = Selectivity index, ratio of IC50 for African green monkey Vero cells to MIC100 for replicating Mycobacterium tuberculosis H37Rv by MABA; assay type: toxicity; settings: read-out: Selectivity Index
How it was run: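 Vero cells are cultured in EMEM with 10% FBS and exposed for 72 h to 0.78–200 µg/mL. Medium is switched to phenol-red-free EMEM, MTT is added, and formazan is read at 570 nm to give IC50. The selectivity index is Vero IC50 divided by the MABA MIC.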

[4] = system: Mycobacterium tuberculosis; assay: Bactericidal activity against replicating Mycobacterium tuberculosis H37Rv incubated for 15 days under aerobic condition by MABA; assay type: functional; settings: 360 h; how it was run: as §1
[5] = system: Mycobacterium tuberculosis; assay: Bactericidal activity against non-replicating Mycobacterium tuberculosis CDC1551 expressing tdTomato infected in mouse J774A.1 cells at 2 times MIC up to 72 hrs by UV-Visible spectroscopic method; assay type: functional, organism-based
How it was run: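 J774A.1 macrophages are seeded at […] cells/well in DMEM and incubated overnight at 37 °C. They are infected with saline-washed Mtb CDC1551-tdTomato (10^6 bacteria, MOI ≈10), and extracellular bacteria are washed off with PBS. Treatment is at 2×MIC, with fluorescence emission read at 581 nm at 24, 48, 72 and 96 h. Survivors are confirmed by serial dilution and plating on 7H11.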

Staphylococcus aureus [6] = assay: Antibacterial activity against Staphylococcus aureus incubated for 24 hrs under aerobic condition by MABA; assay type: functional; settings: read-out: MIC100
How it was run: (§2)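 Resazurin was then added from a 0.08% stock for 1 h. MIC100 was the lowest concentration where the dye stayed blue (pink means growth). Absorbance was also read at 570 and 600 nm.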

[7] = system: Mycobacterium tuberculosis; assay: Antibacterial activity against Mycobacterium tuberculosis; assay type: functional; settings: read-out: MIC100; how it was run: as §1
Escherichia coli [8] = assay: Inhibition of protein translation/transcription in Escherichia coli S30 cell extract at 0.1 ug/ml using circular DNA with pBESTluc after 60 mins by luciferase reporter gene assay; assay type: functional
How it was run: (§3)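 Coupled transcription/translation used E. coli S30 extract, amino acid mix and premix, with the pBESTluc template carrying firefly luciferase under the tac promoter. Compounds were added in DMSO and reactions were started with DNA. Incubation was 60 min at 37 °C, stopped on ice, and luciferase was read after adding assay substrate.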

Escherichia coli [9] = assay: Inhibition of protein translation/transcription in Escherichia coli S30 cell extract at 0.5 ug/ml using circular DNA with pBESTluc after 60 mins by luciferase reporter gene assay; assay type: functional; how it was run: as §3
Erythrocyte = assay: Hemolytic activity in sheep erythrocytes after 2 hrs; assay type: ADME, cell-based; settings: Ovis aries
How it was run: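 Washed heparinized sheep erythrocytes at 3% in buffer pH 7.4 were treated with 2–200 µg/mL for 2 h at 37 °C with gentle shaking. Triton X-100 (0.01–1%) was the positive control and PEG:H2O diluent the negative control. Released hemoglobin was read at OD540 and % hemolysis calculated against both controls.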

[10] = Metabolic stability in Sprague-Dawley rat liver microsomes at 500 ng/ml preincubated for 5 mins followed by NADPH addition […] by C-MS/MS analysis; assay type: ADME, microsome; settings: 10 min
[11] = system: Mycolicibacterium smegmatis; assay: Antibacterial activity against Mycobacterium smegmatis ATCC 607 incubated for 48 hrs under aerobic condition by MABA; assay type: functional; settings: ATCC 607, 48 h, read-out: MIC100
How it was run: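 Mid-log culture at OD 0.5 was incubated with serial dilutions aerobically at 37 °C for 48 h. Resazurin was then added from a 0.08% stock for 1 h. MIC100 was the lowest concentration that stayed blue; absorbance was also read at 570/600 nm.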

[12] = system: Mycolicibacterium smegmatis; assay: Bactericidal activity against Mycobacterium smegmatis ATCC 607 incubated for 48 hrs under aerobic condition by MABA; assay type: functional; settings: ATCC 607, 48 h
Staphylococcus aureus [13] = assay: Bactericidal activity against Staphylococcus aureus incubated for 24 hrs under aerobic condition by MABA; assay type: functional
Staphylococcus aureus [14] = assay: Antibacterial activity against Staphylococcus aureus ATCC 25923 incubated for 24 hrs under aerobic condition by MABA; assay type: functional; settings: ATCC 25923, 24 h, read-out: MIC100
How it was run: (§4)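 Mid-log cultures at OD 0.5 were exposed to serial dilutions under aerobic conditions at 37 °C for 24 h. Resazurin was then added from a 0.08% stock for 1 h. MIC100 was the lowest concentration where the dye stayed blue (pink means growth). Absorbance was also read at 570 and 600 nm.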

Staphylococcus aureus [15] = assay: Bactericidal activity against Staphylococcus aureus ATCC 25923 incubated for 24 hrs under aerobic condition by MABA; assay type: functional; settings: ATCC 25923, 24 h
Staphylococcus aureus [16] = assay: Antibacterial activity against Staphylococcus aureus BAA 2094 incubated for 24 hrs under aerobic condition by MABA; assay type: functional; settings: BAA 2094, 24 h, read-out: MIC100; how it was run: as §2
Staphylococcus aureus [17] = assay: Bactericidal activity against Staphylococcus aureus BAA 2094 incubated for 24 hrs under aerobic condition by MABA; assay type: functional; settings: BAA 2094, 24 h
Staphylococcus aureus [18] = assay: Antibacterial activity against Staphylococcus aureus BAA 1683 incubated for 24 hrs under aerobic condition by MABA; assay type: functional; settings: BAA 1683, 24 h, read-out: MIC100; how it was run: as §4
Staphylococcus aureus [19] = assay: Bactericidal activity against Staphylococcus aureus BAA 1683 incubated for 24 hrs under aerobic condition by MABA; assay type: functional; settings: BAA 1683, 24 h
Staphylococcus aureus [20] = assay: Antibacterial activity against Staphylococcus aureus BAA 44 incubated for 24 hrs under aerobic condition by MABA; assay type: functional; settings: BAA 44, 24 h, read-out: MIC100; how it was run: as §4
Staphylococcus aureus [21] = assay: Bactericidal activity against Staphylococcus aureus BAA 44 incubated for 24 hrs under aerobic condition by MABA; assay type: functional; settings: BAA 44, 24 h
Enterococcus faecalis [22] = assay: Antibacterial activity against Enterococcus faecalis ATCC 349 incubated for 24 hrs under aerobic condition by MABA; assay type: functional; settings: ATCC 349, 24 h, read-out: MIC100; how it was run: as §4
Enterococcus faecalis [23] = assay: Bactericidal activity against Enterococcus faecalis ATCC 349 incubated for 24 hrs under aerobic condition by MABA; assay type: functional; settings: ATCC 349, 24 h
Enterococcus faecalis [24] = assay: Antibacterial activity against Enterococcus faecalis ATCC 19433 incubated for 24 hrs under aerobic condition by MABA; assay type: functional; settings: ATCC 19433, 24 h, read-out: MIC100; how it was run: as §4
Enterococcus faecalis [25] = assay: Bactericidal activity against Enterococcus faecalis ATCC 19433 incubated for 24 hrs under aerobic condition by MABA; assay type: functional; settings: ATCC 19433, 24 h
Clostridioides difficile = assay: Bactericidal activity against Clostridium difficile ATCC 700057 incubated for 24 hrs […] by MABA; assay type: functional; settings: ATCC 700057, 24 h
Streptococcus pneumoniae [26] = assay: Antibacterial activity against Streptococcus pneumoniae ATCC 6301 incubated for 24 hrs under aerobic condition by MABA; assay type: functional; settings: ATCC 6301, 24 h, read-out: MIC100; how it was run: as §4
Streptococcus pneumoniae [27] = assay: Bactericidal activity against Streptococcus pneumoniae ATCC 6301 incubated for 24 hrs under aerobic condition by MABA; assay type: functional; settings: ATCC 6301, 24 h
Klebsiella pneumoniae [28] = assay: Antibacterial activity against Klebsiella pneumoniae ATCC 12019 incubated for 24 hrs under aerobic condition by MABA; assay type: functional; settings: ATCC 12019, 24 h, read-out: MIC100; how it was run: as §4
Klebsiella pneumoniae [29] = assay: Bactericidal activity against Klebsiella pneumoniae ATCC 12019 incubated for 24 hrs under aerobic condition by MABA; assay type: functional; settings: ATCC 12019, 24 h
Acinetobacter baumannii [30] = assay: Antibacterial activity against Acinetobacter baumannii ATCC 19606 incubated for 24 hrs under aerobic condition by MABA; assay type: functional; settings: ATCC 19606 = CIP 70.34 = JCM 6841, 24 h, read-out: MIC100; how it was run: as §4
Acinetobacter baumannii [31] = assay: Bactericidal activity against Acinetobacter baumannii ATCC 19606 incubated for 24 hrs under aerobic condition by MABA; assay type: functional; settings: ATCC 19606 = CIP 70.34 = JCM 6841, 24 h
Escherichia coli [32] = assay: Antibacterial activity against Escherichia coli ATCC 10798 incubated for 24 hrs under aerobic condition by MABA; assay type: functional; settings: ATCC 10798, 24 h, read-out: MIC100; how it was run: as §4
Escherichia coli [33] = assay: Bactericidal activity against Escherichia coli ATCC 10798 incubated for 24 hrs under aerobic condition by MABA; assay type: functional; settings: ATCC 10798, 24 h
Streptococcus salivarius [34] = assay: Antibacterial activity against Streptococcus salivarius […] incubated for 24 hrs under aerobic condition by MABA; assay type: functional; settings: read-out: MIC100; how it was run: as §2
Streptococcus salivarius [35] = assay: Bactericidal activity against Streptococcus salivarius ATCC 6301 incubated for 24 hrs under aerobic condition by MABA; assay type: functional; settings: ATCC 6301, 24 h
Bacillus subtilis [36] = assay: Antibacterial activity against Bacillus subtilis ATCC 6051 incubated for 24 hrs under aerobic condition by MABA; assay type: functional; settings: ATCC 6051, 24 h, read-out: MIC100; how it was run: as §4
Bacillus subtilis [37] = assay: Bactericidal activity against Bacillus subtilis ATCC 6051 incubated for 24 hrs under aerobic condition by MABA; assay type: functional; settings: ATCC 6051, 24 h
[38] = system: Mycobacterium tuberculosis; assay: Bactericidal activity against Mycobacterium tuberculosis H37Rv at 2 times MIC measured every 24 hrs up to 12 days by time kill assay relative to control; assay type: functional
How it was run: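 Mid-log H37Rv (OD 0.5) is diluted to OD 0.25 and exposed at MIC, 2×MIC or 4×MIC. Every 24 h cultures are diluted 10- to 10,000-fold and plated on 7H10/OADC agar. Plates are incubated 15 days at 37 °C before colony counts.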

NNC(=O)c1ccncc1 [ISONIAZID]
log(activity) [1]: 4.22
MIC [2]: 0.04 to 0.1 µg/mL (≈ 0.292 to 0.729 µM)
IC50 (Vero): > 200 µg/mL
selectivity ratio [3]: > 2000
MBC [4]: 0.57 µg/mL (≈ 4.16 µM)
Activity [5]: inactive

C=C[C@]1(C)C[C@@H](OC(=O)CSC(C)(C)CNC(=O)[C@H](N)CC(C)C)[C@]2(C)[C@H](C)CC[C@]3(CCC(=O)[C@H]32)[C@@H](C)[C@@H]1O
MIC (Staphylococcus aureus [6]): 0.4 µg/mL (≈ 0.691 µM)
MIC [7]: < 6.25 µg/mL
IC50 (Vero): 25 µg/mL (≈ 43.2 µM)
selectivity ratio [3]: 16
inhibition (Escherichia coli [8]): Active
inhibition (Escherichia coli [9]): Active
IC50 (Erythrocyte): > 200 µM
Stability [10]: Unstable
MBC [4]: 1.46 µg/mL (≈ 2.52 µM)
MIC [11]: 6.25 µg/mL (≈ 10.8 µM)
MBC [12]: > 25 µg/mL
MBC (Staphylococcus aureus [13]): 0.8 µg/mL (≈ 1.38 µM)
MIC (Staphylococcus aureus [14]): > 25 µg/mL
MBC (Staphylococcus aureus [15]): > 25 µg/mL
MIC (Staphylococcus aureus [16]): > 25 µg/mL
MBC (Staphylococcus aureus [17]): > 25 µg/mL
MIC (Staphylococcus aureus [18]): > 25 µg/mL
MBC (Staphylococcus aureus [19]): > 25 µg/mL
MIC (Staphylococcus aureus [20]): > 25 µg/mL
MBC (Staphylococcus aureus [21]): > 25 µg/mL
MIC (Enterococcus faecalis [22]): > 25 µg/mL
MBC (Enterococcus faecalis [23]): > 25 µg/mL
MIC (Enterococcus faecalis [24]): 12.5 µg/mL (≈ 21.6 µM)
MBC (Enterococcus faecalis [25]): 25 µg/mL (≈ 43.2 µM)
MBC (Clostridioides difficile): 1.56 µg/mL (≈ 2.69 µM)
MIC (Streptococcus pneumoniae [26]): 25 µg/mL (≈ 43.2 µM)
MBC (Streptococcus pneumoniae [27]): > 25 µg/mL
MIC (Klebsiella pneumoniae [28]): 25 µg/mL (≈ 43.2 µM)
MBC (Klebsiella pneumoniae [29]): > 25 µg/mL
MIC (Acinetobacter baumannii [30]): 12.5 µg/mL (≈ 21.6 µM)
MBC (Acinetobacter baumannii [31]): 25 µg/mL (≈ 43.2 µM)
MIC (Escherichia coli [32]): 12.5 µg/mL (≈ 21.6 µM)
MBC (Escherichia coli [33]): > 25 µg/mL
MIC (Streptococcus salivarius [34]): 6.25 µg/mL (≈ 10.8 µM)
MBC (Streptococcus salivarius [35]): > 25 µg/mL
MIC (Bacillus subtilis [36]): 12.5 µg/mL (≈ 21.6 µM)
MBC (Bacillus subtilis [37]): 25 µg/mL (≈ 43.2 µM)
Activity [38]: 100%
